Results published in ChEMBL document CHEMBL4616722, “Discovery of Novel PDEδ Degraders for the Treatment of KRAS Mutant Colorectal Cancer” (J Med Chem, 2020).
Calls of active or inactive are those of the source. The rule behind the calls is not given here.

Tests used:
SW480 [1] = experiment: Antiproliferative activity against human SW480 cells incubated for 72 hrs by CCK8 assay; conditions: SW480, 72 h
HCT-116 = experiment: Antiproliferative activity against human HCT116 cells incubated for 72 hrs by CCK8 assay; conditions: HCT-116, 72 h
Mus musculus [2] = experiment: In-vivo protac activity at cereblon/PDE6D in BALB/C nude mouse xenografted with human SW480 cells assessed as decrease in PDEdelta level at 50 mg/kg, ip dosed once daily for 12 consecutive days by immunofluorescence assay; assay type: functional, organism-based
How it was run: (§1)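 Tumor tissue from SW480-transplanted nude mice analysed by immunofluorescence for PDEδ, RAS and p-Akt protein expression.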

[3] = Toxicity in BALB/C nude mouse xenografted with human SW480 cells assessed as induction of body weight loss at 50 mg/kg, ip dosed once daily for 12 consecutive days; assay type: organism-based; conditions: in vivo
How it was run: (§2)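 SW480 xenografts in nude mice, dosed intraperitoneally once a day for 12 consecutive days and compared with a vehicle group. Tumor growth followed over time and expressed as TGI, with data as mean ± standard deviation and significance by P value. Body weight and adverse effects were monitored throughout the study.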

SW480 [4] = experiment: Induction of apoptosis in human SW480 cells assessed as late apoptotic cells level at 40 uM incubated for 24 hrs by propidium iode and annexin V-FITC staining based flow cytometry (reference value: 4.46%); assay type: functional
SW480 [5] = experiment: Induction of apoptosis in human SW480 cells assessed as necrotic cells level at 40 uM incubated for 24 hrs by propidium iode and annexin V-FITC staining based flow cytometry (reference value: 2.79%); assay type: functional
SW480 [6] = experiment: Induction of apoptosis in human SW480 cells assessed as early apoptotic cells level at 40 uM incubated for 24 hrs by propidium iode and annexin V-FITC staining based flow cytometry (reference value: 1.76%); assay type: functional
SW480 [7] = experiment: Antitumor activity against human SW480 cells xenografted in BALB/C nude mouse assessed as tumor growth inhibition at 50 mg/kg, ip dosed once daily for 12 consecutive days relative to control; assay type: functional; conditions: read-out: TGI; how it was run: as §2
[8] = Toxicity in BALB/C nude mouse xenografted with human SW480 cells assessed as induction of adverse effects at 50 mg/kg, ip dosed once daily for 12 consecutive days; assay type: organism-based; conditions: in vivo; how it was run: as §2
[9] = Tmax in Sprague-Dawley rat at 50 mg/kg, ip measured after 0.083 to 24 hrs by LC-MS/MS analysis; assay type: ADME, organism-based; conditions: in vivo
How it was run: (§3)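 Rats given the compound intraperitoneally at 50 mg/kg, with drug levels measured in plasma over time. The concentration–time profile gave half-life, Cmax and AUC.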

SW480 [10] = experiment: Antiproliferative activity against human SW480 cells incubated for 72 hrs in presence of 30 uM pomalidomide by CCK8 assay; conditions: SW480, 72 h
[11] = Half life in Sprague-Dawley rat at 50 mg/kg, ip measured after 0.083 to 24 hrs by LC-MS/MS analysis; assay type: ADME, organism-based; conditions: in vivo; how it was run: as §3
MIA PaCa-2 = experiment: Antiproliferative activity against human MIAPaCa2 cells incubated for 72 hrs by CCK8 assay; assay type: functional, cell-based
[12] = AUC (0 to infinity) in Sprague-Dawley rat at 50 mg/kg, ip measured after 0.083 to 24 hrs by LC-MS/MS analysis; assay type: ADME, organism-based; set-up: dose 50 mg/kg, route intraperitoneal, time infinity; conditions: in vivo; how it was run: as §3
SW480 [13] = experiment: Induction of apoptosis in human SW480 cells assessed as necrotic cells level at 20 uM incubated for 24 hrs by propidium iode and annexin V-FITC staining based flow cytometry (reference value: 2.79%); assay type: functional
[14] = Cmax in Sprague-Dawley rat at 50 mg/kg, ip measured after 0.083 to 24 hrs by LC-MS/MS analysis; assay type: ADME, organism-based; set-up: dose 50 mg/kg, route intraperitoneal; conditions: in vivo; how it was run: as §3
[15] = Clearance in Sprague-Dawley rat at 50 mg/kg, ip measured after 0.083 to 24 hrs by LC-MS/MS analysis; assay type: ADME, organism-based; conditions: in vivo; how it was run: as §3
[16] = Permeability in human Caco2 cells; assay type: ADME, cell-based; conditions: caco-2
Mus musculus [17] = experiment: In-vivo protac activity at cereblon/PDE6D in BALB/C nude mouse xenografted with human SW480 cells assessed as decrease in p-Akt level at 50 mg/kg, ip dosed once daily for 12 consecutive days by immunofluorescence assay; assay type: functional, organism-based; how it was run: as §1
SW480 [18] = experiment: Induction of apoptosis in human SW480 cells assessed as late apoptotic cells level at 20 uM incubated for 24 hrs by propidium iode and annexin V-FITC staining based flow cytometry (reference value: 4.46%); assay type: functional
SW480 [19] = experiment: Induction of apoptosis in human SW480 cells assessed as early apoptotic cells level at 20 uM incubated for 24 hrs by propidium iode and annexin V-FITC staining based flow cytometry (reference value: 1.76%); assay type: functional

## Cc1ccc(-n2nc3c(=O)n(CCCC(=O)NCCCCCCCCNc4ccc5c(c4)C(=O)N(C4CCC(=O)NC4=O)C5=O)nc(C)c3c2C)cc1 (stereo unspecified)
SW480 [1]
  IC50: 7 µM

## Cc1ccc(-n2nc3c(=O)n(CCCC(=O)NCCOCCOCCNc4cccc5c4C(=O)N(C4CCC(=O)NC4=O)C5=O)nc(C)c3c2C)cc1 (stereo unspecified)
SW480 [1]
  IC50: 58 µM
HCT-116
  IC50: 25 µM

## Cc1ccc(-n2nc3c(=O)n(CCCC(=O)NCCCCCCCNc4cccc5c4C(=O)N(C4CCC(=O)NC4=O)C5=O)nc(C)c3c2C)cc1 (stereo unspecified)
SW480 [1]
  IC50: 12 µM
HCT-116
  IC50: 20 µM

## Cc1ccc(-n2nc3c(=O)n(CCCC(=O)NCCCOCCOCCOCCCNc4cccc5c4C(=O)N(C4CCC(=O)NC4=O)C5=O)nc(C)c3c2C)cc1 (stereo unspecified)
SW480 [1]
  IC50: 26 µM
HCT-116
  IC50: 23 µM

## Cc1ccc(-n2nc3c(=O)n(CCCC(=O)NCCCCNc4cccc5c4C(=O)N(C4CCC(=O)NC4=O)C5=O)nc(C)c3c2C)cc1 (stereo unspecified)
SW480 [1]
  IC50: 76 µM
HCT-116
  IC50: 51 µM

## Cc1ccc(-n2nc3c(=O)n(CCCC(=O)NCCCCCCNc4cccc5c4C(=O)N(C4CCC(=O)NC4=O)C5=O)nc(C)c3c2C)cc1 (stereo unspecified)
SW480 [1]
  IC50: 15 µM
HCT-116
  IC50: 19 µM

## Cc1ccc(-n2nc3c(=O)n(CCCC(=O)NCC(C)c4ccccc4)nc(C)c3c2C)cc1 (stereo unspecified)
Mus musculus [2]
  Activity: inactive
SW480 [1]
  IC50: 56 µM
HCT-116
  IC50: 74 µM
[3]
  Activity: Non-Toxic
SW480 [4]
  Activity: 8.61%
SW480 [5]
  Activity: 2.44%
SW480 [6]
  Activity: 2.49%
SW480 [7]
  inhibition in vivo at 50 mg/kg: 24%
[8]
  Activity: Non-Toxic

## Cc1ccc(-n2nc3c(=O)n(CCCC(=O)NCCCNc4cccc5c4C(=O)N(C4CCC(=O)NC4=O)C5=O)nc(C)c3c2C)cc1 (stereo unspecified)
SW480 [1]
  IC50: 81 µM
HCT-116
  IC50: 68 µM

## Cc1ccc(-n2nc3c(=O)n(CCCC(=O)NCCCCCCCCNc4cccc5c4C(=O)N(C4CCC(=O)NC4=O)C5=O)nc(C)c3c2C)cc1 (stereo unspecified)
[9]
  Tmax: 1.67 h
Mus musculus [2]
  Activity: Active
SW480 [1]
  IC50: 8 µM
SW480 [10]
  IC50: 71 µM
[11]
  half-life: 5.11 h
MIA PaCa-2
  Activity: Active
[12]
  AUC(0-inf): 4710 ng·h/mL
SW480 [13]
  Activity: 0.9%
HCT-116
  IC50: 8 µM
[3]
  Activity: Non-Toxic
[14]
  Cmax: 564 ng/mL
[15]
  CL/F: 179 mL/min/kg
SW480 [4]
  Activity: 2.95%
[16]
  permeability: Impermeable
SW480 [5]
  Activity: 0.37%
Mus musculus [17]
  Activity: Active
SW480 [6]
  Activity: 62.58%
SW480 [7]
  inhibition in vivo at 50 mg/kg: 43%
[8]
  Activity: Non-Toxic
SW480 [18]
  Activity: 2.06%
SW480 [19]
  Activity: 36.25%

## Cc1ccc(-n2nc3c(=O)n(CCCC(=O)NCCCCCNc4cccc5c4C(=O)N(C4CCC(=O)NC4=O)C5=O)nc(C)c3c2C)cc1 (stereo unspecified)
SW480 [1]
  IC50: 17 µM
HCT-116
  IC50: 32 µM

## Cc1ccc(-n2nc3c(=O)n(CCCC(=O)NCCCCCCCCNc4cccc5c4C(=O)N(C4CCC(=O)N(C)C4=O)C5=O)nc(C)c3c2C)cc1 (stereo unspecified)
SW480 [1]
  IC50: 70 µM
